Laboratory results reported in paper PMC4980721 (Cellular and molecular gastroenterology and hepatology, 2016).
Several values for one entry are separate records, joined by “and”; a condition that tells them apart may be missing. Equal entries are not always repeated.

How the values were obtained:
[1] = tested on: SW620 cells; assay: Apparent association time constant by flow cytometry; assay type: binding, human; settings: from k = 0.83 min^−1
[2] = tested on: human proximal colon FFPE specimens; assay: Immunofluorescence of proximal human colon specimens with claudin-1 peptide; settings: human proximal colon FFPE sections, 5 µM peptide 10 min at RT
Procedure, shortened: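 FFPE sections (5 µm) deparaffinized. Antigen retrieval: boiling 10 mM sodium citrate, 0.05% Tween, pH 6.0, then sub-boiling 15 min. Protein serum block 15 min RT. 5 µM Cy5.5-labeled peptide 10 min RT, then anti-claudin-1 (1:200) overnight and AF488 secondary (1:500) 1 h RT, DAPI mount. Equal exposure; mean intensity from three 20×20 µm² boxes within epithelium per image, avoiding saturation.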

[3] = tested on: SW480 cells; assay: Cell binding assay, confocal microscopy; assay type: cell-based, human
Procedure, shortened: (§1)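 Cells grown in DMEM + 10% FBS + 1% penicillin/streptomycin at 37°C, 5% CO2, then seeded at ~0.5×10^6 cells/mL on coverslips. Next day, 10 µM Cy5.5-labeled test peptide or Cy5.5-labeled control peptide added for 1 h at 4°C. Fixed in 4% PFA 10 min RT, DAPI counterstain, confocal imaging. Intensities from 10 random cells in 3 independent images; one-way ANOVA.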

[4] = tested on: SW620 cells; assay: Cell binding assay, confocal microscopy; assay type: cell-based, human
Procedure, shortened: as §1

[5] = tested on: HCT116 cells; assay: Cell binding assay, confocal microscopy; assay type: cell-based, human
[6] = tested on: claudin-1 (CLDN1); assay: siRNA knockdown of claudin-1 expression, peptide and antibody staining; assay type: cell-based, human; settings: control and CLDN1 siRNA, confocal
Procedure, shortened: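 SW620 cells seeded at 0.2×10^6 cells/mL, transfected with DharmaFECT1 plus 25 nM CLDN1 SMARTpool or control siRNA for 72 h, then passaged onto coverslips. Knockdown checked by western blot. Staining: 5 µM Cy5.5-labeled peptide or control peptide 30 min at 4°C, then 4% PFA fixation; or methanol fixation, anti-CLDN1 5 µg/mL 1 h RT, AF488 secondary. Two-way ANOVA on average intensity (10 cells/slide, 2 slides/condition).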

| Substance | time constant / time scale for binding corresponding to k [1] | mean (±std) fluorescence intensity, SSA ([2]; n = 11 SSA) | mean (±std) fluorescence intensity, normal ([2]; n = 28 normal) | binding to cell surface on confocal microscopy [3] | binding to cell surface on confocal microscopy [4] | binding to cell surface on confocal microscopy [5] | binding / signal in SW620 cells transfected with siCL or siCLDN1 [6] |
| --- | --- | --- | --- | --- | --- | --- | --- |
| RTSPSSR [RTS*-Cy5.5] | < 1.2 min and ~ 1.2 min | 20.1±13.3 | 9.1±6.0 | – | – | – | – |
| SPTSSRR [SPT*-Cy5.5] | – | – | – | minimal binding | minimal binding | minimal binding | minimal binding |
